Assay results: ChEMBL document CHEMBL3044834, “Novel protoporphyrinogen oxidase inhibitors: 3H-pyrazolo[3,4-d][1,2,3]triazin-4-one derivatives” (J Agric Food Chem, 2008)

system: Echinochloa crus-galli; test: Herbicidal activity against Echinochloa crus-galli (barnyard grass) assessed as inhibition of fresh weed plant weight at 1500 g/ha using pre-emergence treatment protocol; assay type: functional

| Compound | inhibition at 1500 g/ha |
| --- | --- |
| C=CCOc1cc(-n2nnc3c(cnn3CC=C)c2=O)c(F)cc1Cl | 30.1% |

system: Digitaria sanguinalis; test: Herbicidal activity against Digitaria sanguinalis (hairy crabgrass) assessed as inhibition of fresh weed plant weight at 750 g/ha using post-emergence treatment protocol; assay type: functional
Method in brief: (§1)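 Test compounds made up as emulsions by dissolving in 100 µL N,N-dimethylformamide, then adding a little Tween 20 and water. For post-emergence, weed seedlings at one leaf and one stem were sprayed at the same rates as the pre-emergence test. Fresh weight was recorded 15 days after treatment and expressed as percent inhibition versus controls. All treatments were run in triplicate.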

| Compound | inhibition at 750 g/ha |
| --- | --- |
| C=CCOc1cc(-n2nnc3c(cnn3CC=C)c2=O)c(F)cc1Cl | 11.1% |

system: Amaranthus retroflexus; test: Herbicidal activity against Amaranthus retroflexus assessed as inhibition of fresh weed plant weight at 750 g/ha using pre-emergence treatment protocol; assay type: functional; method in brief: as §1

| Compound | inhibition at 750 g/ha |
| --- | --- |
| C=CCOc1cc(-n2nnc3c(cnn3CC=C)c2=O)c(F)cc1Cl | 34.4% |

system: Amaranthus retroflexus; test: Herbicidal activity against Amaranthus retroflexus assessed as inhibition of fresh weed plant weight at 375 g/ha using post-emergence treatment protocol; assay type: functional; method in brief: as §1

| Compound | inhibition at 375 g/ha |
| --- | --- |
| C=CCOc1cc(-n2nnc3c(cnn3CC=C)c2=O)c(F)cc1Cl | 85.4% |

system: Brassica rapa subsp. oleifera; test: Herbicidal activity against Brassica rapa subsp. oleifera assessed as inhibition of fresh weed plant weight at 187.5 g/ha using post-emergence treatment protocol; assay type: functional; method in brief: as §1

| Compound | inhibition at 187.5 g/ha |
| --- | --- |
| C=CCOc1cc(-n2nnc3c(cnn3CC=C)c2=O)c(F)cc1Cl | 0% |

system: Echinochloa crus-galli; test: Herbicidal activity against Echinochloa crus-galli (barnyard grass) assessed as inhibition of fresh weed plant weight at 375 g/ha using pre-emergence treatment protocol; assay type: functional; method in brief: as §1

| Compound | inhibition at 375 g/ha |
| --- | --- |
| C=CCOc1cc(-n2nnc3c(cnn3CC=C)c2=O)c(F)cc1Cl | 10% |

system: Digitaria sanguinalis; test: Herbicidal activity against Digitaria sanguinalis (hairy crabgrass) assessed as inhibition of fresh weed plant weight at 1500 g/ha using post-emergence treatment protocol; assay type: functional; method in brief: as §1

| Compound | inhibition at 1500 g/ha |
| --- | --- |
| C=CCOc1cc(-n2nnc3c(cnn3CC=C)c2=O)c(F)cc1Cl | 23.1% |

system: Digitaria sanguinalis; test: Herbicidal activity against Digitaria sanguinalis (hairy crabgrass) assessed as inhibition of fresh weed plant weight at 375 g/ha using post-emergence treatment protocol; assay type: functional; method in brief: as §1

| Compound | inhibition at 375 g/ha |
| --- | --- |
| C=CCOc1cc(-n2nnc3c(cnn3CC=C)c2=O)c(F)cc1Cl | 0% |

system: Amaranthus retroflexus; test: Herbicidal activity against Amaranthus retroflexus assessed as inhibition of fresh weed plant weight at 187.5 g/ha using post-emergence treatment protocol; assay type: functional; method in brief: as §1

| Compound | inhibition at 187.5 g/ha |
| --- | --- |
| C=CCOc1cc(-n2nnc3c(cnn3CC=C)c2=O)c(F)cc1Cl | 12.2% |

system: Brassica rapa subsp. oleifera; test: Herbicidal activity against Brassica rapa subsp. oleifera assessed as inhibition of fresh weed plant weight at 750 g/ha using post-emergence treatment protocol; assay type: functional; method in brief: as §1

| Compound | inhibition at 750 g/ha |
| --- | --- |
| C=CCOc1cc(-n2nnc3c(cnn3CC=C)c2=O)c(F)cc1Cl | 2.9% |

system: Echinochloa crus-galli; test: Herbicidal activity against Echinochloa crus-galli (barnyard grass) assessed as inhibition of fresh weed plant weight at 187.5 g/ha using pre-emergence treatment protocol; assay type: functional; method in brief: as §1

| Compound | inhibition at 187.5 g/ha |
| --- | --- |
| C=CCOc1cc(-n2nnc3c(cnn3CC=C)c2=O)c(F)cc1Cl | 6.5% |

system: Amaranthus retroflexus; test: Herbicidal activity against Amaranthus retroflexus assessed as inhibition of fresh weed plant weight at 750 g/ha using post-emergence treatment protocol; assay type: functional; method in brief: as §1

| Compound | inhibition at 750 g/ha |
| --- | --- |
| C=CCOc1cc(-n2nnc3c(cnn3CC=C)c2=O)c(F)cc1Cl | 100% |

system: Digitaria sanguinalis; test: Herbicidal activity against Digitaria sanguinalis (hairy crabgrass) assessed as inhibition of fresh weed plant weight at 1500 g/ha using pre-emergence treatment protocol; assay type: functional

| Compound | inhibition at 1500 g/ha |
| --- | --- |
| C=CCOc1cc(-n2nnc3c(cnn3CC=C)c2=O)c(F)cc1Cl | 10.5% |

system: Digitaria sanguinalis; test: Herbicidal activity against Digitaria sanguinalis (hairy crabgrass) assessed as inhibition of fresh weed plant weight at 187.5 g/ha using pre-emergence treatment protocol; assay type: functional

| Compound | inhibition at 187.5 g/ha |
| --- | --- |
| C=CCOc1cc(-n2nnc3c(cnn3CC=C)c2=O)c(F)cc1Cl | 0% |

system: Amaranthus retroflexus; test: Herbicidal activity against Amaranthus retroflexus assessed as inhibition of fresh weed plant weight at 1500 g/ha using post-emergence treatment protocol; assay type: functional; method in brief: as §1

| Compound | inhibition at 1500 g/ha |
| --- | --- |
| C=CCOc1cc(-n2nnc3c(cnn3CC=C)c2=O)c(F)cc1Cl | 100% |

system: Brassica rapa subsp. oleifera; test: Herbicidal activity against Brassica rapa subsp. oleifera assessed as inhibition of fresh weed plant weight at 375 g/ha using pre-emergence treatment protocol; assay type: functional

| Compound | inhibition at 375 g/ha |
| --- | --- |
| C=CCOc1cc(-n2nnc3c(cnn3CC=C)c2=O)c(F)cc1Cl | 11.9% |

system: Amaranthus retroflexus; test: Herbicidal activity against Amaranthus retroflexus assessed as inhibition of fresh weed plant weight at 187.5 g/ha using pre-emergence treatment protocol; assay type: functional

| Compound | inhibition at 187.5 g/ha |
| --- | --- |
| C=CCOc1cc(-n2nnc3c(cnn3CC=C)c2=O)c(F)cc1Cl | 1.6% |

system: Brassica rapa subsp. oleifera; test: Herbicidal activity against Brassica rapa subsp. oleifera assessed as inhibition of fresh weed plant weight at 1500 g/ha using post-emergence treatment protocol; assay type: functional; method in brief: as §1

| Compound | inhibition at 1500 g/ha |
| --- | --- |
| C=CCOc1cc(-n2nnc3c(cnn3CC=C)c2=O)c(F)cc1Cl | 10.3% |

system: Echinochloa crus-galli; test: Herbicidal activity against Echinochloa crus-galli (barnyard grass) assessed as inhibition of fresh weed plant weight at 375 g/ha using post-emergence treatment protocol; assay type: functional; method in brief: as §1

| Compound | inhibition at 375 g/ha |
| --- | --- |
| C=CCOc1cc(-n2nnc3c(cnn3CC=C)c2=O)c(F)cc1Cl | 18% |

system: Digitaria sanguinalis; test: Herbicidal activity against Digitaria sanguinalis (hairy crabgrass) assessed as inhibition of fresh weed plant weight at 187.5 g/ha using post-emergence treatment protocol; assay type: functional; method in brief: as §1

| Compound | inhibition at 187.5 g/ha |
| --- | --- |
| C=CCOc1cc(-n2nnc3c(cnn3CC=C)c2=O)c(F)cc1Cl | 0% |

system: Digitaria sanguinalis; test: Herbicidal activity against Digitaria sanguinalis (hairy crabgrass) assessed as inhibition of fresh weed plant weight at 750 g/ha using pre-emergence treatment protocol; assay type: functional

| Compound | inhibition at 750 g/ha |
| --- | --- |
| C=CCOc1cc(-n2nnc3c(cnn3CC=C)c2=O)c(F)cc1Cl | 4.3% |

system: Echinochloa crus-galli; test: Herbicidal activity against Echinochloa crus-galli (barnyard grass) assessed as inhibition of fresh weed plant weight at 750 g/ha using post-emergence treatment protocol; assay type: functional; method in brief: as §1

| Compound | inhibition at 750 g/ha |
| --- | --- |
| C=CCOc1cc(-n2nnc3c(cnn3CC=C)c2=O)c(F)cc1Cl | 22% |

system: Digitaria sanguinalis; test: Herbicidal activity against Digitaria sanguinalis (hairy crabgrass) assessed as inhibition of fresh weed plant weight at 375 g/ha using pre-emergence treatment protocol; assay type: functional

| Compound | inhibition at 375 g/ha |
| --- | --- |
| C=CCOc1cc(-n2nnc3c(cnn3CC=C)c2=O)c(F)cc1Cl | 0% |

system: Amaranthus retroflexus; test: Herbicidal activity against Amaranthus retroflexus assessed as inhibition of fresh weed plant weight at 1500 g/ha using pre-emergence treatment protocol; assay type: functional

| Compound | inhibition at 1500 g/ha |
| --- | --- |
| C=CCOc1cc(-n2nnc3c(cnn3CC=C)c2=O)c(F)cc1Cl | 60.1% |

system: Brassica rapa subsp. oleifera; test: Herbicidal activity against Brassica rapa subsp. oleifera assessed as inhibition of fresh weed plant weight at 375 g/ha using post-emergence treatment protocol; assay type: functional; method in brief: as §1

| Compound | inhibition at 375 g/ha |
| --- | --- |
| C=CCOc1cc(-n2nnc3c(cnn3CC=C)c2=O)c(F)cc1Cl | 0% |

system: Brassica rapa subsp. oleifera; test: Herbicidal activity against Brassica rapa subsp. oleifera assessed as inhibition of fresh weed plant weight at 1500 g/ha using pre-emergence treatment protocol; assay type: functional

| Compound | inhibition at 1500 g/ha |
| --- | --- |
| C=CCOc1cc(-n2nnc3c(cnn3CC=C)c2=O)c(F)cc1Cl | 30.5% |

system: Echinochloa crus-galli; test: Herbicidal activity against Echinochloa crus-galli (barnyard grass) assessed as inhibition of fresh weed plant weight at 1500 g/ha using post-emergence treatment protocol; assay type: functional; method in brief: as §1

| Compound | inhibition at 1500 g/ha |
| --- | --- |
| C=CCOc1cc(-n2nnc3c(cnn3CC=C)c2=O)c(F)cc1Cl | 32.3% |

system: Echinochloa crus-galli; test: Herbicidal activity against Echinochloa crus-galli (barnyard grass) assessed as inhibition of fresh weed plant weight at 187.5 g/ha using post-emergence treatment protocol; assay type: functional; method in brief: as §1

| Compound | inhibition at 187.5 g/ha |
| --- | --- |
| C=CCOc1cc(-n2nnc3c(cnn3CC=C)c2=O)c(F)cc1Cl | 2.4% |

system: Amaranthus retroflexus; test: Herbicidal activity against Amaranthus retroflexus assessed as inhibition of fresh weed plant weight at 375 g/ha using pre-emergence treatment protocol; assay type: functional

| Compound | inhibition at 375 g/ha |
| --- | --- |
| C=CCOc1cc(-n2nnc3c(cnn3CC=C)c2=O)c(F)cc1Cl | 27.9% |

system: Brassica rapa subsp. oleifera; test: Herbicidal activity against Brassica rapa subsp. oleifera assessed as inhibition of fresh weed plant weight at 750 g/ha using pre-emergence treatment protocol; assay type: functional

| Compound | inhibition at 750 g/ha |
| --- | --- |
| C=CCOc1cc(-n2nnc3c(cnn3CC=C)c2=O)c(F)cc1Cl | 16.4% |

system: Echinochloa crus-galli; test: Herbicidal activity against Echinochloa crus-galli (barnyard grass) assessed as inhibition of fresh weed plant weight at 750 g/ha using pre-emergence treatment protocol; assay type: functional

| Compound | inhibition at 750 g/ha |
| --- | --- |
| C=CCOc1cc(-n2nnc3c(cnn3CC=C)c2=O)c(F)cc1Cl | 16.9% |

system: Brassica rapa subsp. oleifera; test: Herbicidal activity against Brassica rapa subsp. oleifera assessed as inhibition of fresh weed plant weight at 187.5 g/ha using pre-emergence treatment protocol; assay type: functional

| Compound | inhibition at 187.5 g/ha |
| --- | --- |
| C=CCOc1cc(-n2nnc3c(cnn3CC=C)c2=O)c(F)cc1Cl | 9% |
